Screening results: PubChem, Broad Institute
In the library only some 2.3% were active in any assay of this set; here they are far more common.
Env fusion inh: inhibitors of HIV Env-mediated cell fusion. hit rate 1.1% among 360,000. HeLa-JRFL Env/CEM21 cell fusion, luciferase. AID 651610. inhibition, % at 12.3 µM;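 active means mean replicate inhibition score of at least 50 and every replicate individually at or above 50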;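 further: 0% = plate neutral controls and 100% = maraviroc near 300 nM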
PAX8 reporter: PAX8 transcriptional activity inhibition; RMG-I TPO-luciferase reporter, SteadyGlo, 24 h; inhibition, % at 12.6 µM; hit rate 1.2% among 360,000; AID 652154;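 active means mean replicate inhibition at least 60% with every replicate also reaching 60%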;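 further: luciferase light reporting Pax8 driven TPO promoter activity; plate controls were median of neutral control wells for no effect and mitoxantrone controls for full effect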
F508del corr: correctors of CFTR F508del function in bronchial epithelial cells | CFBE cells, YFP halide quenching; stimulated with forskolin plus potentiator P3; % fluorescence drop versus neutral controls | activity (quench increase), % at 7.58 µM | hit rate 0.36% among 350,000;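 active means mean added fluorescence quench of at least 8% versus neutral control, with both replicates also reaching 8%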;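 further: cells transiently co-express mutant CFTR-F508del with the halide-sensitive YFP; corrector assay measuring rescue of mutant channel to the surface after 24 h compound exposure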
PGC1a acetyl inh: PGC1a acetylation modulation, inhibitor mode | U2OS PGC1a acetylation, AlphaScreen anti-acetyl-lysine; with virally co-expressed GCN5 acetyltransferase | inhibition, % at 15.6 µM | hit rate 0.17% among 350,000;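 active means every replicate shows inhibition of at least 40%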;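 further: 0% = neutral control wells and 100% = positive control wells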
EWS-Fli inh: EWS/Fli transcriptional activity inhibition; A673 NR0B1-luciferase reporter, viability-normalised; inhibition, % at 12.6 µM; hit rate 0.67% among 350,000; AID 651661;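 active means mean inhibition of at least 50% after viability correction, with every replicate also passing that limit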;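 further: firefly luciferase signal divided by Alamar Blue viability fluorescence both relative to DMSO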
FN deposition inh: fibronectin deposition inhibition; AH1F fibroblasts, Alexa488-fibronectin deposition fluorescence, overnight; inhibition, % at 12.6 µM; hit rate 0.086% among 350,000;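 active means mean inhibition across replicates of 30% or more, regardless of how many single replicates reach that level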;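 further: positive control wells lacked labelled fibronectin entirely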
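Schedule: 1 h cell adhesion before compound, then overnight fibronectin incubation; test system: AH1F fibroblast monolayer depositing Alexa488-labelled fibronectin into matrix; quantity: 10000 AH1F cells per well; probe or stimulus: fluorescent fibronectin at 24 nM final; signal: fluorescence, ex 485 nm, em 525 nm; evaluation: percent inhibition as loss of matrix-bound fibronectin fluorescence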
Numbers without * were called inactive; x = no result given; [ ] = another dose, or the depositor's remark.

SMILES	Env fusion inh	PAX8 reporter	F508del corr	PGC1a acetyl inh	EWS-Fli inh	FN deposition inh
COc1ccc2[nH]c(=O)c(CN(CC3CCCO3)C(=S)Nc3ccccc3)cc2c1 (stereo not drawn)	11.4	23.1	-3.0	x	-0.6	-8.3
Cc1cc(OCc2cc(C(=O)N3CCC(Oc4cccnc4)CC3)no2)cc(C)c1Cl	66.7*	14.8	1.6	x	x	x
C[C@@H]1CCCCO[C@H](CN(C)S(=O)(=O)c2cn(C)cn2)[C@@H](C)CN([C@@H](C)CO)C(=O)c2cc(NC(=O)Nc3ccc(C(F)(F)F)cc3)ccc2O1	-9.7[16.7 µM]	-16.1	1.6	-0.9	-3.4	x
C[C@@H]1CN([C@@H](C)CO)C(=O)c2cc(NS(=O)(=O)c3cn(C)cn3)ccc2O[C@@H]1CN(C)C(=O)Nc1ccc(F)cc1	0.4[16.7 µM]	12.9	-3.0	-26.6	-13.5	x
COCC(=O)N(C)C[C@H]1Oc2ncc(Br)cc2C(=O)N([C@H](C)CO)C[C@H]1C	79.9*[16.7 µM]	5.1	-0.9	6.7	-17.9	x
COCCNC(=O)C[C@H]1CC[C@H]2[C@@H](COC[C@H](O)CN2C(=O)Nc2ccccc2OC)O1	x	x	-1.4	-6.4	x	0.8
COc1ccc(C(CNC(=O)Cc2cc(OC)c(OC)c(OC)c2)N2CCCC2)cc1 (stereo not drawn)	-46.6	x	x	2.9	x	2.8
COc1ccccc1S(=O)(=O)N(C)C[C@H]1Oc2cc(C#CCC(C)C)ccc2S(=O)(=O)N([C@H](C)CO)C[C@@H]1C	25.6[16.7 µM]	x	-0.3	-8.4	19.0	x
O=C(NC1CCCC1)N1CC(=O)N2[C@@H](CO)[C@H](c3ccc(-c4cccc(F)c4)cc3)[C@@H]2C1	25.2[16.7 µM]	6.6	0.4	-11.8	-4.8	5.3
O=C(Nc1ccccc1)N1CCCCN2[C@H](C1)[C@@H](c1ccc(C#Cc3ccccc3)cc1)[C@@H]2CO	x	99.3*	2.1	-3.5	4.1	x
COc1ccc(NC(=O)N2CC3(C2)CN(C(=O)c2cccnc2)[C@H](CO)c2[nH]c4cc(OC)ccc4c23)cc1	x	x	1.1	10.0	-2.8	x
O=C(Cc1ccccn1)NCC[C@@H]1CC[C@H](NC(=O)Nc2ccc(C(F)(F)F)cc2)[C@@H](CO)O1	6.3[16.7 µM]	84.5*	14.2*	50.3*	-10.8	-4.8
COc1ccc(NS(=O)(=O)c2ccc(N3CCOCC3)c(NC(=O)C(C)C)c2)cc1	8.5	8.1	2.4	7.8	-0.1	1.5
CCOC(=O)c1sc2nc(Cc3ccc(Cl)cc3)[nH]c(=S)c2c1C	12.7	-1.8	11.9*	x	-3.5	-4.9
N#C[C@H]1[C@H](c2ccccc2C2=CCCCC2)[C@@H](CO)N1S(=O)(=O)c1ccccc1	x	-23.3	0.4	7.8	4.5	67.4*
CCOC(=O)c1c(NC(=O)/C=C/C(=O)O)sc(C)c1-c1ccc(C(C)(C)C)cc1	1.9	17.8	-9.4	46.9*	23.8	5.3
Cc1cc(SCC(=O)N2CCCC2=O)nc2ccccc12	58.1*	x	0.1	-1.6	9.9	1.4
COc1ccccc1CNC(=O)c1cc(-c2ccccc2)nn1CC1CC(c2cccc([N+](=O)[O-])c2)=NO1 (stereo not drawn)	1.0	13.6	-1.7	-18.9	10.6	0.2
O=C(/C=C/c1ccccc1)NC(NC(=S)Nc1ccc(Cl)cc1Cl)C(Cl)(Cl)Cl (stereo not drawn)	x	x	x	-16.2	x	x
O=C(c1ccco1)N1N=C(c2ccc(Br)cc2)CC1(O)C(F)(F)F (stereo not drawn)	26.9	97.0*	0.0	-2.1	5.0	-2.6
Cc1cc(C2CCCCC2)n(O)c(=O)c1	8.8	73.3*	-0.1	14.3	31.4	-5.1
CC(C)c1ccc2c(c1)CC[C@H]1[C@](C)(CN)CCC[C@]21C	27.3	-5.9	-1.8	2.1	50.0	-10.1
